Assay results gathered from unrelated publications.
CDK2 with cyclin A2: Cyclin-dependent kinase 2, with cyclin A2 (CDK2, Homo sapiens, UniProt P24941)
ST14: Suppressor of tumorigenicity 14 protein (ST14, Homo sapiens, UniProt Q9Y5Y6)

SMILES | target | assay | setting | endpoint | value
CNC(=O)c1cc(Oc2ccc(NC(=O)Nc3ccc(Cl)c(C(F)(F)F)c3)cc2)ccn1 | CDK2 with cyclin A2 | enzyme activity, inhibitor | 5 nM | inhibition | 27.6%
Cc1cc([C@@H](C)Nc2ccccc2C(=O)O)c2nc(N3CCC(F)(F)CC3)c(C#N)c(=O)n2c1 | Mitogen-activated protein kinase 10 (MAPK10, Homo sapiens, UniProt P53779) | binding, competition with immobilised ligand | 10 µM | remaining binding | 100%
N=C(N)NCCC[C@H](NC(=O)[C@H](Cc1ccc(-c2ccccc2)cc1)NC(=O)[C@H](Cc1cscn1)NC(=O)CCc1ccccc1)C(=O)c1nc2ccccc2s1 | ST14 | enzyme activity, inhibitor | 0.1 µM | remaining activity | 30%
COc1cc(-c2cncc3c2CN(C)Cc2cc(N4CCNCC4)ccc2-3)cc(OC)c1OC | Dual specificity protein kinase CLK3 (CLK3, Homo sapiens, UniProt P49761) | enzyme activity, inhibitor | 1 µM | remaining activity | 103%
N=C(N)NCCC[C@H](NC(=O)[C@@H](NC(=O)[C@H](Cc1cscn1)NC(=O)CCc1ccccc1)C1CC1)C(=O)c1nc2ccccc2s1 | ST14 | enzyme activity, inhibitor | 0.1 µM | remaining activity | 90%
CNc1ncc2c(/C=C/C(=O)N3CCC(OC)CC3)nn(Cc3cccc(C(F)(F)F)c3)c2n1 | Angiopoietin-1 receptor (TEK, Homo sapiens, UniProt Q02763) | enzyme activity, inhibitor, radiometric | 1 µM | remaining activity | 98%
CC(=O)Nc1c(N)nc(SCC(=O)NN)[nH]c1=O | CDK2 with cyclin A2 | enzyme activity, inhibitor | 200 pM | inhibition | 3.98%
CC[C@@H](C)[C@H](NC(=O)[C@H](Cc1cscn1)NC(=O)CCc1ccccc1)C(=O)N[C@@H](CCCNC(=N)N)C(=O)c1nc2ccccc2s1 | ST14 | enzyme activity, inhibitor | 0.1 µM | remaining activity | 4%
C=CC(=O)N1CCC(COCC(=O)N2CCN(c3nc(-c4cnc(N)nc4C(F)F)nc(N4CCOC[C@@H]4C)n3)CC2)CC1 | Mitogen-activated protein kinase kinase kinase kinase 1 (MAP4K1, Homo sapiens, UniProt Q92918) | binding, competition with immobilised ligand | 1 µM | remaining binding | 100%
CC(=O)Nc1c(N)nc(SCC(=O)N/N=C/c2ccc([N+](=O)[O-])cc2)[nH]c1=O | CDK2 with cyclin A2 | enzyme activity, inhibitor | 1 µM | inhibition | 67.2%
